Shown is part of a subset that was picked to be rich in hits.
HCT116 bCat-KO: beta-catenin-lacking colon tumor cell growth suppression. HCT116 beta-catenin knockout viability, CellTiter-Glo, 60 h; hits give low values. viability, % at 10 µM. 140,000 tested, 1.5% active;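 active = viability at or under a set limit, the compound median less 4 SD, cut at about 6% in these data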;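 also: 0% = Hyamine 1622 control at 20 µM and 100% = untreated cell control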
HUVEC prolif 384: human endothelial cell proliferation inhibition; HUVEC proliferation, CellTiter-Glo luminescence, 72 h; hits give low values; viability, % at 10 µM (by protocol); 86,000 tested, 1.1% active; AID 648;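 active = viability at or below 30%; inactive = viability above 30%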;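 also: 100% = median luminescence of DMSO-only cell control wells on each plate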
PTEN del growth: growth suppressors of cells with PTEN tumor suppressor deletion | 140,000 tested, 1.2% active | viability, % at 10 µM | HCT116 PTEN-null viability, CellTiter-Glo, 60 h; hits give low values;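 active = viability at or below a set limit, 4 SD under the median of all tested compounds, cut at about 3.7% in these data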;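 also: PTEN knockout HCT116 line with beta catenin targeted HCT116 as companion control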
H69AR inhibit: growth inhibitors of human H69AR lung tumor cells. H69AR lung tumor viability, ATP luminescence, 72 h; hits give low values. viability, % at 10 µM. 85,000 tested, 6% active;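 active = viability at or below 40%; inactive = viability above 40%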;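 also: multidrug resistant small cell line overexpressing MRP-1 efflux transporter; 100% = mean luminescence of untreated control wells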
Lung fibro prol: blocks proliferation of human lung fibroblasts | 85,000 tested, 1.1% active | LL 47 human lung fibroblast viability, ATP luminescence; hits give low values | viability, % at 10 µM;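 active = viability at or below 50% in the single dose screen; inactive = viability above 50%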;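 also: compound exposure lasted 72 h before the ATP readout; 100% = median luminescence of untreated cell-only wells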
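Test system: LL 47 human lung fibroblasts; Quantity: 1,150 cells/well; Buffer or medium: IMEM plus 15% FBS; Dosing: tenfold compound dosing solution, DMSO at 0.1%; Timing: overnight cell rest, 72 h compound treatment at 37 °C; Detection: ATP-based CellTiter-Glo luminescent readout; Read-out basis: viability percentage against median untreated-cell control; Controls: cell-only wells, no compound.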
Starred values were filed as active, the others as inactive; · = not tested or not shown.

SMILES | HCT116 bCat-KO | HUVEC prolif 384 | PTEN del growth | H69AR inhibit | Lung fibro prol
O=C(NN1CCOCC1)c1cc(-c2cccs2)nc2ccccc12 | 92 | · | 94 | · | ·
COc1ccc2nc(NC(=O)C(NS(=O)(=O)c3cccc4nsnc34)C(C)C)sc2c1 (configuration not stated) | 87 | · | 96 | · | ·
CN(Cc1ccccc1F)c1nc(-c2cccs2)nc2ccccc12 | 73 | · | 80 | · | ·
CCOc1ccccc1C(=O)Nc1cccc(-c2nnc(-c3ccccc3)o2)c1 | 63 | 48 | 63 | 8.7* | 87
Cc1cc(C)n(-c2nnc3n2N=C(c2ccccc2)CS3)n1 | 100 | 88 | 105 | 82 | 105
c1ccc2[nH]c(-c3ccnc4ccccc34)nc2c1 | 91 | 94 | 99 | 48 | 104
CCc1nnc(NC(=O)CSc2ccc(-c3nc4ccc(C)cc4[nH]3)cn2)s1 | 80 | · | 84 | · | ·
Cc1ccc2nc(NC(=O)C3CCCN(S(=O)(=O)c4cccnc4)C3)sc2c1 (configuration not stated) | 80 | 100 | 76 | 28* | 109
O=C(CC(=O)c1ccccc1O)c1ccc(F)cc1 | 54 | · | 46 | · | ·
Cc1oc(-c2cccc(Cl)c2)nc1CN1CCC(C(=O)NCc2ccco2)CC1 | 97 | 83 | 93 | 83 | 102
COc1cc(OC)c2nc(C)c3c(c2c1)N(c1ccc(O)cc1)CC3 | 4.5* | · | 5 | · | ·
CCCCc1oc2ccccc2c1C(=O)c1cc(I)c(OCCN(CC)CC)c(I)c1 | 13 | 17* | 17 | 2.1* | 90
Cc1ccc(C23CC4CC(CC(NC(=O)N5CCN(C)CC5)(C4)C2)C3)cc1 | 1.5* | 72 | 1.6* | 83 | 85
C/C(CC(C)(C)C1CCCCC1)=N\NC(N)=S | 4.6* | 59 | 13 | 24* | 75
O=C(N/N=C/c1c[nH]c2ccccc12)c1cc(-c2ccc(-c3ccccc3)cc2)n[nH]1 | 1.1* | · | 1.3* | · | ·
COc1cc(/C=C2\CC/C(=C\c3cc(OC)c(O)c(OC)c3)C2=O)cc(OC)c1O | 2.1* | · | 2.5* | · | ·
C(=N\Nc1ncnc2sc3c(c12)CCC3)/c1cccs1 | 2.1* | · | 2.5* | · | ·
O=[N+]([O-])c1cc(-c2ncccn2)c([N+](=O)[O-])s1 | 2.2* | · | 7 | · | ·
CC(NC(=O)/C=C/c1cnc2ccccc2n1)C12CC3CC(CC(C3)C1)C2 (configuration not stated) | 55 | · | 50 | · | ·
COC(=O)C1=C(C)NC(C)=C(C(=O)OC)C1c1cc2ccc(C)cc2[nH]c1=O | 83 | 69 | 79 | 20* | 79
CCOc1ccc(OCCOCCNCCOC)cc1 | 93 | · | 98 | · | ·
O=C(NCc1cccnc1)C1CC(c2ccc(F)cc2)=NO1 (configuration not stated) | 78 | 106 | 90 | 101 | ·
CCOC(=O)c1ccc(-c2ccc(C3Nc4ccccc4C(=O)N3O)o2)cc1 (configuration not stated) | 5.4* | · | 6 | · | ·
CCNC(=O)COc1cccc(C(=O)NCc2ccccc2)c1 | 96 | · | 97 | · | ·
O=C(c1ccccc1)c1coc2ccc(O)c(Cl)c12 | 87 | 89 | 87 | 62 | 94
SMILES | HCT116 bCat-KO | HUVEC prolif 384 | PTEN del growth | H69AR inhibit | Lung fibro prol
COc1ccc(C(=O)OCC(=O)c2cc(OC)ccc2OC)c(OC)c1 | 0.6* | 103 | 0.8* | 92 | 104
CCN(CC)S(=O)(=O)c1cccc(-c2nnc(SCCCC(=O)c3ccc(F)cc3)o2)c1 | 46 | 102 | 72 | 37* | 93
Cn1cc([N+](=O)[O-])c(C(=O)Nc2ccc(Br)cn2)n1 | 2.7* | · | 1.4* | · | ·
Cc1cccc2[nH]c(-c3ccc(NC(=O)c4ccco4)cc3)nc12 | 88 | 94 | 92 | 35* | 109
Cc1cccc(N2CCN(S(=O)(=O)c3ccc(S(=O)(=O)N4CCCC4)cc3)CC2)c1C | 89 | 65 | 77 | 16* | 55
CCn1c(Sc2nc(C)nc3scc(-c4cccs4)c23)n[nH]c1=O | 26 | 81 | 23 | 2.8* | 63
CCOc1cc2[nH]c(=O)n(CC3CCC(C(=O)NC4CCCCC4)CC3)c(=O)c2cc1OCC (configuration not stated) | · | 30* | · | 90 | 100
COc1ccc(OC)c(-c2cc(C(=O)N3CCN(c4ncccn4)CC3)c3ccccc3n2)c1 | 76 | 58 | 63 | 30* | 88
CCOC(=O)c1cnc(SCC(=O)Nc2ccc(N3CCOCC3)c(Cl)c2)nc1N | 86 | 113 | 80 | 94 | 103
CCOC(=O)CN1C(=O)CSc2ccccc21 | 88 | · | 91 | · | ·
CCCOc1ccc(C2/C(=C(\O)c3c(C)[nH]c(C(=O)OC)c3C)C(=O)C(=O)N2CCN(C)C)cc1 (configuration not stated) | 81 | 104 | 78 | 94 | 105
Cc1ccc(-c2csc3nc(SCC(N)=O)n(Cc4ccccc4)c(=O)c23)cc1 | 67 | · | 55 | · | ·
Cc1ccc(C(C)NC(=O)/C(C#N)=C\c2c(C)[nH]c3ccccc23)cc1 (configuration not stated) | 93 | · | 97 | · | ·
CCOC(=O)Cn1c(=O)oc2cc(S(=O)(=O)Nc3cccc(C)c3)ccc21 | 5.2* | 83 | 16 | 101 | 101
Cc1nc2cc(NC(=O)CCS(=O)(=O)c3ccccc3)ccc2s1 | 94 | · | 106 | · | ·
CC(C)Oc1ccc(C2/C(=C(/O)c3ccc(F)cc3)C(=O)C(=O)N2CCCN(C)C)cc1 (configuration not stated) | · | 96 | · | 100 | 105
Cc1cc(C)n2nc(SCC(=O)Nc3c(C)nn(-c4ccccc4)c3C)nc2n1 | 106 | 112 | 114 | 91 | 109
N#Cc1cn(CC(=O)NCCc2c[nH]c3ccccc23)c2ccccc12 | 84 | 82 | 64 | 73 | 88
Clc1ccc(OCc2nnc3n2N=C(c2ccc4c(c2)OCCO4)CS3)c(Cl)c1 | 27 | 77 | 27 | 38* | 87
O=C(Nc1ccccc1)N1CCN(Cc2ccc3c(c2)OCO3)CC1 | 92 | 98 | 86 | 94 | 94
Cc1cc(C)c(COCc2cc(/C=N/O)c(C)cc2C)cc1/C=N/O | 50 | 74 | 61 | 18* | 91
Cc1ccc(-c2nnc(CSc3nc(C(C)C)nc4sc(C)c(C)c34)o2)cc1 | 79 | 91 | 89 | 103 | 105
O=C1Nc2ccccc2OC1CC(=O)N1CCN(c2cccc(C(F)(F)F)c2)CC1 (configuration not stated) | 76 | 96 | 76 | 67 | 99
CCOC(=O)N1CCC(c2cc(=O)n3[nH]c(C)c(-c4ccc(F)cc4)c3n2)CC1 | 25 | 6.4* | 46 | 96 | 84
CN(C)CCCNC(CC(=O)Nc1ccc(Cl)cc1)C(=O)O (configuration not stated) | · | 99 | · | 98 | 102
